From ChEMBL document CHEMBL1255510, “Discovery of a class of calcium sensing receptor positive allosteric modulators; 1-(benzothiazol-2-yl)-1-phenylethanols” (Bioorg Med Chem Lett, 2010)
Structures can show the parent of a compound that is named as a salt. Calls of active or inactive are those of the source. The rule behind the calls is not given here.

Key:
[1] = target: T1, Extracellular calcium-sensing receptor (Homo sapiens, UniProt P41180); test: Positive allosteric modulation of calcium sensing receptor by cell based assay; format: functional
T1 sequence (P41180 whole entry): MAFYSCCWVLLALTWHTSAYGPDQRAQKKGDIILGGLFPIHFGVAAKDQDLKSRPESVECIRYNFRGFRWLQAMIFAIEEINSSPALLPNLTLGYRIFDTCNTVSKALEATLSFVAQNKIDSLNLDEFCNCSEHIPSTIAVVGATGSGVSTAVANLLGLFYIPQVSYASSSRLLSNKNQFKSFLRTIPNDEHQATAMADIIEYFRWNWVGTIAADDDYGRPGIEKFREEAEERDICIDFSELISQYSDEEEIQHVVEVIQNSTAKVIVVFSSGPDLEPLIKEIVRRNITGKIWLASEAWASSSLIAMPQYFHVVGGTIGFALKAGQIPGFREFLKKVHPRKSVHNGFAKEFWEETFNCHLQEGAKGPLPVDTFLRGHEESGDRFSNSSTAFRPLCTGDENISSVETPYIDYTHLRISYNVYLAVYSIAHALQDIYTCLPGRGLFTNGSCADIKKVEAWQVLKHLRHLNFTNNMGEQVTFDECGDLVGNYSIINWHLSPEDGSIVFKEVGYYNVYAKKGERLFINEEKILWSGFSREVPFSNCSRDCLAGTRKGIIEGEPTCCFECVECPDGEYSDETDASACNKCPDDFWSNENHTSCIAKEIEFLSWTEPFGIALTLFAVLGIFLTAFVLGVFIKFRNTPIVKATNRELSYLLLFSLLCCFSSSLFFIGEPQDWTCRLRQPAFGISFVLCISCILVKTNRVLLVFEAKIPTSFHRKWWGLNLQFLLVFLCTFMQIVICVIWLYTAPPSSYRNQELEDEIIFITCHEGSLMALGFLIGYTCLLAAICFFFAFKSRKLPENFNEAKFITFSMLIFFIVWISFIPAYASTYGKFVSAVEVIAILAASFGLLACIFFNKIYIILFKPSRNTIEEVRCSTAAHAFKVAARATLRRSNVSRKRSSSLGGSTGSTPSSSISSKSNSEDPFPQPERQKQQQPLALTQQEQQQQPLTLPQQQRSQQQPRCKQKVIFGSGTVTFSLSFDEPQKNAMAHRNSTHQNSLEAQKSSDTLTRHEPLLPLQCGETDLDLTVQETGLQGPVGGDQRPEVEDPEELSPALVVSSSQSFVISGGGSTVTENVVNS
Summary of the method: (§1)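 R-SAT cell-based functional assay; cells kept in DMEM with 0.8 mM MgCl2 and 1.6 mM CaCl2 to raise sensitivity. Means of at least three independent experiments, standard deviation reported.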

[2] = target: T2, Extracellular calcium-sensing receptor (Homo sapiens) (UniProt P41180); test: Positive allosteric modulation of calcium sensing receptor by cell based assay relative to control; format: functional; summary of the method: as §1
T2 sequence (whole entry): T1 sequence (P41180 whole entry)

[3] = target: T2, Extracellular calcium-sensing receptor (Homo sapiens); test: Positive allosteric modulation of calcium sensing receptor by phosphatidyl inositol hydrolysis assay; format: functional
[4] = target: T2, Extracellular calcium-sensing receptor (Homo sapiens); test: Positive allosteric modulation of calcium sensing receptor at 10 nM by cell based assay; format: functional
[5] = target: T2, Extracellular calcium-sensing receptor (Homo sapiens); test: Positive allosteric modulation of calcium sensing receptor at 10 nM by cell based assay relative to control; format: functional
[6] = target: T3, Parathyroid hormone/parathyroid hormone-related peptide receptor (Homo sapiens) (UniProt Q03431); test: Activation of human PTH1 receptor
T3 sequence (whole entry): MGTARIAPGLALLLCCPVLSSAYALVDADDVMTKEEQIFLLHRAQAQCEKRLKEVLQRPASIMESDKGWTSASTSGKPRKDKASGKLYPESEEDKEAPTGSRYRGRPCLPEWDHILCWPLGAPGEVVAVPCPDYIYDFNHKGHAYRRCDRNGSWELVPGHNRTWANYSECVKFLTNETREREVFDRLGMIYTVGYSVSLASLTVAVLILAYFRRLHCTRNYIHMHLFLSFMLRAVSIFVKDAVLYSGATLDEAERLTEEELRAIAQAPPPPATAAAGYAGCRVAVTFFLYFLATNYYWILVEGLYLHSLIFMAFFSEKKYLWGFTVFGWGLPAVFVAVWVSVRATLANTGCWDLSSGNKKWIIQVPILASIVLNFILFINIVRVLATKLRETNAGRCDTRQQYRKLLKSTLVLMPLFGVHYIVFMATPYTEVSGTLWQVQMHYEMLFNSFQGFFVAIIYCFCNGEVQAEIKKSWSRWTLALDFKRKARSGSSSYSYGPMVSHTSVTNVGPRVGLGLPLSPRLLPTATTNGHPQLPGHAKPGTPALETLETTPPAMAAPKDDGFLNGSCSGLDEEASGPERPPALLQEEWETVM

[7] = Intrinsic clearance in human liver microsomes; format: ADME, Microsome
Rattus norvegicus = test: Reduction of parathyroid hormone level in Sprague-Dawley rat at up to 10 mg/kg, sc after 1 hr by ELISA; format: functional, organism-based; design: dose 10 mg/kg
Summary of the method: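 Male Sprague–Dawley rats dosed subcutaneously; blood sampled 1 h post-dose and plasma PTH measured by ELISA.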

Homo sapiens = species on record: Homo sapiens; test: Activation of human GABAB receptor

SMILES | EC50 [1] [nM] | Efficacy [2] [%] | further results
CC(O)(c1ccc(Cl)c(Cl)c1)c1nc2ccccc2s1 (stereo not given) | 100 | 62 | –
Cc1ccc([C@@](C)(O)c2nc3ccccc3s2)c(C)c1 | 79.4 | 79 | Activity [3]: Active
C[C@@H](NCCCc1cccc(C(F)(F)F)c1)c1cccc2ccccc12 [CINACALCET HYDROCHLORIDE] | 20 | 115 | –
CC(O)(c1ccc2ccccc2c1)c1nc2ccccc2s1 (stereo not given) | 631 | 53 | –
Cc1ccc([C@](C)(O)c2nc3ccccc3s2)c(C)c1 | 10 | 83 | Activity [3]: Active
Cc1ccc(C(O)c2nc3ccccc3s2)c(C)c1 (stereo not given) | – | – | Activity [4]: inactive; Activity [5]: inactive
Cc1ccc(C(C)(O)c2nc3ccccc3s2)c(C)c1 (stereo not given) | 25.1 | 91 | Activity [6]: inactive; microsomal CLint [7]: 396 µL/min/mg; Activity (Rattus norvegicus): Active; Activity (Homo sapiens): inactive; Activity [3]: Active
Cc1cc(C(C)(O)c2nc3ccccc3s2)ccc1F (stereo not given) | 158 | 62 | –
OC(c1ccccc1)(c1ccc(Cl)c(Cl)c1)c1nc2ccccc2s1 (stereo not given) | – | – | Activity [4]: inactive; Activity [5]: inactive
CC(O)(c1nc2ccccc2s1)c1ccc(Cl)cc1Cl (stereo not given) | 100 | 82 | microsomal CLint [7]: 66 µL/min/mg
CC(O)(c1ccc(Cl)cc1)c1nc2ccccc2s1 (stereo not given) | 398 | 68 | microsomal CLint [7]: > 200 µL/min/mg
Cc1cc(C)c2c(c1)C(O)(c1nc3ccccc3s1)CCC2 (stereo not given) | 316 | 81 | –
C=C(c1nc2ccccc2s1)c1ccc(C)cc1C | – | – | Activity [4]: inactive; Activity [5]: inactive
Cc1ccc(C(C)c2nc3ccccc3s2)c(C)c1 (stereo not given) | 2510 | 88 | –
Cc1ccccc1C(C)(O)c1nc2ccccc2s1 (stereo not given) | 251 | 72 | –
Cc1cc(Cl)ccc1C(C)(O)c1nc2ccccc2s1 (stereo not given) | 31.6 | 94 | –
COc1ccccc1C(C)(O)c1nc2ccccc2s1 (stereo not given) | 3980 | 26 | –
Cc1ccc(C(O)(c2nc3ccccc3s2)C2CC2)c(C)c1 (stereo not given) | 200 | 76 | –
